Data from ChEMBL document CHEMBL1147738, “Potent and selective mitogen-activated protein kinase kinase (MEK) 1,2 inhibitors. 1. 4-(4-bromo-2-fluorophenylamino)-1- methylpyridin-2(1H)-ones” (J Med Chem, 2006).
Converted amounts (≈) assume the structure as drawn.

How the values were obtained:
[1] = molecular target: Mitogen-activated protein kinase 1 (Homo sapiens) (UniProt P28482); test: Inhibition of MAPK2/ERK2 at 10 uM
In short: (§1)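 Kinase panel run at Upstate (Dundee). Each compound was tested at 10 µM against each enzyme and reported as % inhibition.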

[2] = molecular target: Mitogen-activated protein kinase 11 (Homo sapiens) (UniProt Q15759); test: Inhibition of SAPK2b/p38--beta-2 at 10 uM; in short: as §1
Chain of Mitogen-activated protein kinase 11 (Homo sapiens) (Q15759 whole entry): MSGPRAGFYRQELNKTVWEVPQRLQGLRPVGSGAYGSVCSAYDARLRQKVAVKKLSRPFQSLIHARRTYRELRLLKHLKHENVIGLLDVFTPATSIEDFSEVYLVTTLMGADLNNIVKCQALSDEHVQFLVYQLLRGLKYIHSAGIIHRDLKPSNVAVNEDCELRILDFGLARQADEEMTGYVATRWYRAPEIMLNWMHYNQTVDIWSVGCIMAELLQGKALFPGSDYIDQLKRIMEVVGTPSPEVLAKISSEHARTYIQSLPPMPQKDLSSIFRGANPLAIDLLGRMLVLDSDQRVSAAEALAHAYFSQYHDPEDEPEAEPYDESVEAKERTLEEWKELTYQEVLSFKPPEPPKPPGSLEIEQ

[3] = molecular target: Ribosomal protein S6 kinase alpha-1 (Homo sapiens) (UniProt Q15418); test: Inhibition of MAPKAP-K1a at 10 uM; in short: as §1
Chain of Ribosomal protein S6 kinase alpha-1 (Homo sapiens) (Q15418 whole entry): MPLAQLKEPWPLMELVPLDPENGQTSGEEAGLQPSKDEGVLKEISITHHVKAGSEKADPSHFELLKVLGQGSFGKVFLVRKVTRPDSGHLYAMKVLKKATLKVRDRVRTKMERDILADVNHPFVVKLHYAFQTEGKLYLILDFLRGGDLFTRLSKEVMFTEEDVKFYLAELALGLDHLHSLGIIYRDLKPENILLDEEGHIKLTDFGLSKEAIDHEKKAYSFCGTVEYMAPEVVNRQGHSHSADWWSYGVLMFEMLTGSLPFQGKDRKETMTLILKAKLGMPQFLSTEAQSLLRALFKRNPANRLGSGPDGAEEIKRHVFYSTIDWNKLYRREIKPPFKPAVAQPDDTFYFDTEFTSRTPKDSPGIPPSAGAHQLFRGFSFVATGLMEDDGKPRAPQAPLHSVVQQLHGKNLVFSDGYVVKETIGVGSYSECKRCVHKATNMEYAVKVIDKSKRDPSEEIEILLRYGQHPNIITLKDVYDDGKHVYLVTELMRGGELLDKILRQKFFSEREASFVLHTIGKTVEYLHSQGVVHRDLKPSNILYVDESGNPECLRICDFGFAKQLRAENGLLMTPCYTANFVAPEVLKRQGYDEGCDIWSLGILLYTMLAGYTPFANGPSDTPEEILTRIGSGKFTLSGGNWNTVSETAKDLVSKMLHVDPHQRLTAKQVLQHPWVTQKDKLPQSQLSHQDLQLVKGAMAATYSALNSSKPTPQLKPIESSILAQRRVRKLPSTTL

[4] = molecular target: Mitogen-activated protein kinase 8 (Homo sapiens) (UniProt P45983); test: Inhibition of JNK/SAPK1c at 10 uM; in short: as §1
Chain of Mitogen-activated protein kinase 8 (Homo sapiens) (P45983 whole entry): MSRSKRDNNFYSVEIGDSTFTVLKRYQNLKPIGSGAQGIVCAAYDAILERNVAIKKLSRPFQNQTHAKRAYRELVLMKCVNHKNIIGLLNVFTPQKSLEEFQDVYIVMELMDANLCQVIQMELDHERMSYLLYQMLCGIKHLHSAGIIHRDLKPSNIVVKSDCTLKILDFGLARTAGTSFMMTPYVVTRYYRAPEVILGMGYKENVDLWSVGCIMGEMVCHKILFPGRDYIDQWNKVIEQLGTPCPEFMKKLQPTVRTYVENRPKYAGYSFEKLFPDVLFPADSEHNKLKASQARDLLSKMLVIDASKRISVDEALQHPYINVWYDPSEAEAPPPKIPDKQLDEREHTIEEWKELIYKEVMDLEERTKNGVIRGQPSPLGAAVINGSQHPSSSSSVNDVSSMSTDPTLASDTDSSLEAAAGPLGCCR

Malme-3M = test: Inhibition of cellular viability of Malme-3M cells; assay type: functional, Homo sapiens
[5] = Aqueous solubility at pH 6.5; assay type: physicochemical
In short: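 Thermodynamic shake-flask method: crystalline solid (0.5 mg, crystallinity confirmed by polarizing microscopy) in 0.5 mL 10 mM potassium phosphate, pH 6.5, swirled 24 h at room temperature. Filtered aliquots were quantified by HPLC-PDA against a calibration curve.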

[6] = Clearance in rat; assay type: ADME, organism-based; settings: Sprague-Dawley, in vivo
In short: (§2)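 Male Sprague Dawley rats (6-10 weeks) received IV 1 mg/kg (10% DMSO/90% saline) and PO 10 mg/kg (1% CMC/0.5% Tween 80). Serial tail-vein plasma was taken up to 24 h (IV) or 72 h (PO) and analysed by LC/MS/MS (9 ng/mL to 20 µg/mL). Parameters were calculated non-compartmentally.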

[7] = Volume of distribution in rat; assay type: ADME, organism-based; settings: Sprague-Dawley, in vivo, read-out: Vdss; in short: as §2
Rattus norvegicus [8] = test: AUC in rat at 1 mg/kg, iv; assay type: ADME, organism-based, Sprague-Dawley, Plasma; design: dose 1 mg/kg, route intravenous; settings: in vivo
In short: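 Male Sprague Dawley rats (6-10 weeks), fed ad lib, dosed IV at 1 mg/kg (1 mg/mL in 10% DMSO/90% normal saline, 1 mL/kg). Tail-vein EDTA blood sampled 1, 5, 15, 30 min and 1, 2, 4, 8, 12, 24 h. Plasma analysed by LC/MS/MS after methanol protein precipitation, range 9 ng/mL to 20 µg/mL. Parameters derived by non-compartmental analysis.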

Rattus norvegicus [9] = test: AUC in rat at 10 mg/kg, po; assay type: ADME, organism-based, Sprague-Dawley, Plasma; design: dose 10 mg/kg, route oral; settings: in vivo
In short: (§3)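 Male Sprague Dawley rats (6-10 weeks) were given 10 mg/kg by oral gavage (2 mg/mL in 1% CMC/0.5% Tween 80, 5 mL/kg). Tail-vein EDTA blood was drawn at 15 and 30 min and 1, 2, 4, 8, 12, 24, 48, 72 h. Plasma was quantified by LC/MS/MS after methanol precipitation. Parameters came from non-compartmental analysis.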

[10] = Half life in rat at 10 mg/kg, po; assay type: ADME, organism-based; design: dose 10 mg/kg, route oral; settings: Sprague-Dawley, in vivo; in short: as §3
[11] = Oral bioavailability in rat; assay type: ADME, organism-based; settings: Sprague-Dawley, in vivo; in short: as §2
HT-29 = test: Inhibition of ERK phosphorylation in HT29 tumor bearing NCr-nu/nu mice after 4 hrs at 10 mg/kg, po; assay type: functional; settings: Mus musculus, HT-29, 4 h
[12] = molecular target: AMP-activated protein kinase, AMPK (Homo sapiens) (UniProt P54646+O43741+P54619+Q9UGJ0+Q9Y478+Q13131+Q9UGI9); test: Inhibition of AMPK at 10 uM; assay type: protein-complex assay; in short: as §1
[13] = molecular target: T1, Serine/threonine-protein kinase Chk1 (Homo sapiens) (UniProt O14757); test: Inhibition of CHK1 at 10 uM; in short: as §1
T1 sequence (whole entry): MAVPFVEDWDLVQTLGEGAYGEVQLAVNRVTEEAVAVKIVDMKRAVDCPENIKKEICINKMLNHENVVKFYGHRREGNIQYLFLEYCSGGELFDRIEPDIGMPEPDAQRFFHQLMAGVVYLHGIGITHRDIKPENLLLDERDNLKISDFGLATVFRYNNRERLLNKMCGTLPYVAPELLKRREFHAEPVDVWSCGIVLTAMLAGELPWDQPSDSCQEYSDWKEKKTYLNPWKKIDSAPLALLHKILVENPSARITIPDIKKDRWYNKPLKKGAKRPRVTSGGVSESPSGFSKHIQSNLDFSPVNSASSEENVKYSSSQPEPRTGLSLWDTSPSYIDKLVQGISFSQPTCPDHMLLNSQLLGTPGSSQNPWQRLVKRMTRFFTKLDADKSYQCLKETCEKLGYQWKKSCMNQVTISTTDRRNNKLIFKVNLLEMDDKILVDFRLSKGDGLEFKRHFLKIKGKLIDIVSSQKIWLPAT

[14] = molecular target: Casein kinase II (Homo sapiens) (UniProt P67870+P68400+P19784); test: Inhibition of CK2 at 10 uM; assay type: protein-complex assay; in short: as §1
[15] = molecular target: Tyrosine-protein kinase Lck (Homo sapiens) (UniProt P06239); test: Inhibition of LCK at 10 uM; in short: as §1
Chain of Tyrosine-protein kinase Lck (Homo sapiens) (P06239 2-509 limits assumed): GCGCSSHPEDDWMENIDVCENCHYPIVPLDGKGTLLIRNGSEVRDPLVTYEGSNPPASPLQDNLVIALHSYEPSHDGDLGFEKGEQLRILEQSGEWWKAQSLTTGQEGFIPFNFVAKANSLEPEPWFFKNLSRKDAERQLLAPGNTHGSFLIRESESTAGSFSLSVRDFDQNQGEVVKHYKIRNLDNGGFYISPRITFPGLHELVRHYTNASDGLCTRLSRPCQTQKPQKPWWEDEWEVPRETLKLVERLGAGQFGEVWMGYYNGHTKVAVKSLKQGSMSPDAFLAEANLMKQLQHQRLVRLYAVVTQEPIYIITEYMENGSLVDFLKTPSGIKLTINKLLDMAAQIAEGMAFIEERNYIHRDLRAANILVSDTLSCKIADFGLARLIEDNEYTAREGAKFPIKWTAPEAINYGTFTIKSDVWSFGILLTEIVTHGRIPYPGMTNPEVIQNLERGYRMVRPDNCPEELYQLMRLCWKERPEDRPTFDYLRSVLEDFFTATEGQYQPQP

[16] = molecular target: Dual specificity tyrosine-phosphorylation-regulated kinase 1A (Homo sapiens) (UniProt Q13627); test: Inhibition of DYRK1a at 10 uM; in short: as §1
[17] = molecular target: Ribosomal protein S6 kinase alpha-5 (Homo sapiens) (UniProt O75582); test: Inhibition of MSK1 at 10 uM; in short: as §1
Chain of Ribosomal protein S6 kinase alpha-5 (Homo sapiens) (O75582 whole entry, looked up): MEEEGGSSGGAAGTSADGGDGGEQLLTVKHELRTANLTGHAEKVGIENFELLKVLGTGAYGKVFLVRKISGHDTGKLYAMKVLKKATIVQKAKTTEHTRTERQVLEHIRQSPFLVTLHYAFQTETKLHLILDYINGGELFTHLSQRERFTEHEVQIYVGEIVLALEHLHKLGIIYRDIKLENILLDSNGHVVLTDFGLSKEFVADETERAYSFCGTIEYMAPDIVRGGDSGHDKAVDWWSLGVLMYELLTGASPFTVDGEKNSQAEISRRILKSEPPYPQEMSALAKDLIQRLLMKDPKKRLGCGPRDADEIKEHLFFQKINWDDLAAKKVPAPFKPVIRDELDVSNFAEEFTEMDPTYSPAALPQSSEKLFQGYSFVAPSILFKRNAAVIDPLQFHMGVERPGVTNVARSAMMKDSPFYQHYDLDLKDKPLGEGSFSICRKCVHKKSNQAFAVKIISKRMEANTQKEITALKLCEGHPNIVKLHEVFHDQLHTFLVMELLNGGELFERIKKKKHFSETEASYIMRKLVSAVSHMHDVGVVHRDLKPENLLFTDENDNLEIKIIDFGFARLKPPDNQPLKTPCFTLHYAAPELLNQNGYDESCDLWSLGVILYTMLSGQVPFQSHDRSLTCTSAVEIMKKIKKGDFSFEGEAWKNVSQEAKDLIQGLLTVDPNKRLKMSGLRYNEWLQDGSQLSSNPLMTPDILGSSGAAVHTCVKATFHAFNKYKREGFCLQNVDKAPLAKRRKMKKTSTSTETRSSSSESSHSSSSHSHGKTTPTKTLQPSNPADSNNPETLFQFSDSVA

[18] = molecular target: T2, MAP kinase-activated protein kinase 5 (Homo sapiens) (UniProt Q8IW41); test: Inhibition of PRAK at 10 uM; in short: as §1
T2 sequence (whole entry): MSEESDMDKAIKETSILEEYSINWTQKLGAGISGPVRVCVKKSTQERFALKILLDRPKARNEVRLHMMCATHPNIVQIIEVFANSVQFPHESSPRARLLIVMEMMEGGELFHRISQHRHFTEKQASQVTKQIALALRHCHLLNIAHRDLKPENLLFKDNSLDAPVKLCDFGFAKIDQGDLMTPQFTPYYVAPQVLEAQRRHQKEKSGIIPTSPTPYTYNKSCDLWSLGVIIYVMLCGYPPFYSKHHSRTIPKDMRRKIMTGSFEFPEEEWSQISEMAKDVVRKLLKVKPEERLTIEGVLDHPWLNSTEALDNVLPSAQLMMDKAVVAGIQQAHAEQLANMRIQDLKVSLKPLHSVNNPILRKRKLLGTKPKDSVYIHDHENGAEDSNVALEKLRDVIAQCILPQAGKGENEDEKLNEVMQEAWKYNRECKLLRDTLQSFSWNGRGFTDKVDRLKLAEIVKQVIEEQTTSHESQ

[19] = molecular target: cAMP-dependent protein kinase (PKA) (Homo sapiens) (UniProt P22694+P17612+P22612); test: Inhibition of PKA at 10 uM; assay type: protein assay; in short: as §1
[20] = molecular target: RAC-alpha serine/threonine-protein kinase (Homo sapiens) (UniProt P31749); test: Inhibition of PKBa at 10 uM; in short: as §1
Chain of RAC-alpha serine/threonine-protein kinase (Homo sapiens) (P31749 whole entry): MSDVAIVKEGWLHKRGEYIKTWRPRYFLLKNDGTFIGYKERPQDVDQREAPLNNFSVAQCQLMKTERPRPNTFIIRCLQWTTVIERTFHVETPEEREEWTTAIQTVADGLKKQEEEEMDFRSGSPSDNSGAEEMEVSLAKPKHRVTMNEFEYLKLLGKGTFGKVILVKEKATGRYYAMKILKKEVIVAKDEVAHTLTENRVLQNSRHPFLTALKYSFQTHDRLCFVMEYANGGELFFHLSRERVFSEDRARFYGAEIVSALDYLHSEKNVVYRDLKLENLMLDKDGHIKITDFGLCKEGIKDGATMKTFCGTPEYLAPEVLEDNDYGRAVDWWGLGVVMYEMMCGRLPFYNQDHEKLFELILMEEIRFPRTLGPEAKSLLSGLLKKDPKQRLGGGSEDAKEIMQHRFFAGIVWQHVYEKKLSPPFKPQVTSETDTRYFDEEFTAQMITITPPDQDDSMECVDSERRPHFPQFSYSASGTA

[21] = molecular target: Ribosomal protein S6 kinase (P70S6K) (Homo sapiens) (UniProt Q9UBS0+P23443); test: Inhibition of p70 S6K at 10 uM; assay type: protein-complex assay; in short: as §1
[22] = molecular target: Glycogen synthase kinase-3 beta (Homo sapiens) (UniProt P49841); test: Inhibition of GSK3b at 10 uM; in short: as §1
Chain of Glycogen synthase kinase-3 beta (Homo sapiens) (P49841 whole entry, looked up): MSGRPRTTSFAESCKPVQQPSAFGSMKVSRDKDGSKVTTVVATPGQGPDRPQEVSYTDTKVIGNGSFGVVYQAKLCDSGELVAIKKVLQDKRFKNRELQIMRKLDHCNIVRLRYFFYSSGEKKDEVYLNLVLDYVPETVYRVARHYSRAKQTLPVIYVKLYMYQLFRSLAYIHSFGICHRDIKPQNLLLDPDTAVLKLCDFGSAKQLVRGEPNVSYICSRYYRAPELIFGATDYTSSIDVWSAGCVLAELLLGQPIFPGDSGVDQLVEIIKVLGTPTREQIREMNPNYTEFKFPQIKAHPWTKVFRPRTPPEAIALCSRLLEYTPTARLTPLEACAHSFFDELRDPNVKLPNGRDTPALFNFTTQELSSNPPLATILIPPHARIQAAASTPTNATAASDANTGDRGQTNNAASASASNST

Homo sapiens = species: Homo sapiens; settings: at 10 µM

Chain of Mitogen-activated protein kinase 1 (Homo sapiens) (P28482 whole entry): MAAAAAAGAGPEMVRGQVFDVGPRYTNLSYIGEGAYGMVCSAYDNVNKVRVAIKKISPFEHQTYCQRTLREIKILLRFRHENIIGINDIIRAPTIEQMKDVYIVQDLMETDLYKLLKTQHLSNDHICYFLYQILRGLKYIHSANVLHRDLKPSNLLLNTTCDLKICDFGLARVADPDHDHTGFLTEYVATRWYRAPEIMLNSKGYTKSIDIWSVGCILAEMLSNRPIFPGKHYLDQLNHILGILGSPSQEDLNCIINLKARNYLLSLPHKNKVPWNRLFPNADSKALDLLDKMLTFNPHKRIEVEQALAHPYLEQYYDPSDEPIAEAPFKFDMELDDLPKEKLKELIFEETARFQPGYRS

Molecule `CCONC(=O)c1cn(C)c(=O)c(C)c1Nc1ccc(Br)cc1F` has an inhibition [1] of 6%, an inhibition [2] of 13% and an inhibition [3] of 3%. It also gave an inhibition [4] of 23%, an Activity (Malme-3M) of 118 nM and a solubility [5] of 60 µg/mL (≈ 151 µM). For the same molecule, the clearance [6] was 1.9 mL/min/kg, the Vd [7] was 0.4 L/kg and the AUC (Rattus norvegicus [8]) was 8900 ng·h/mL. It also gave an AUC (Rattus norvegicus [9]) of 75000 ng·h/mL, a half-life [10] of 4.7 h and a bioavailability [11] of 80%. The inhibition in vivo at 10 mg/kg (HT-29) was over 80%, the inhibition [12] was 2% and the inhibition [13] was 8%. For the same molecule, the inhibition [14] was 4%, the inhibition [15] was 9% and the inhibition [16] was 15%. It also gave an inhibition [17] of 5%, an inhibition [18] of 18% and an inhibition [19] of -1%. For the same molecule, the inhibition [20] was 6%, the inhibition [21] was -1% and the inhibition [22] was 15%. The inhibition (Homo sapiens) was -3%.

In the case of `CONC(=O)c1cn(C)c(=O)c(C)c1Nc1ccc(Br)cc1F`, the inhibition [1] is reported as -9%, the inhibition [2] is reported as 5% and the inhibition [3] is reported as -8%. The inhibition [4] was 7%, the Activity (Malme-3M) was 265 nM and the solubility [5] was 200 µg/mL (≈ 521 µM). For the same molecule, the clearance [6] was 1.5 mL/min/kg, the Vd [7] was 0.4 L/kg and the AUC (Rattus norvegicus [8]) was 11500 ng·h/mL. It also gave an AUC (Rattus norvegicus [9]) of 88300 ng·h/mL, a half-life [10] of 4.7 h and a bioavailability [11] of 73%. For the same molecule, the inhibition in vivo at 10 mg/kg (HT-29) was over 80%, the inhibition [12] was -4% and the inhibition [13] was -3%. It also gave an inhibition [14] of -4%, an inhibition [15] of -1% and an inhibition [16] of 2%. It also gave an inhibition [17] of 6%, an inhibition [18] of 9% and an inhibition [19] of -7%. For the same molecule, the inhibition [20] was 12%, the inhibition [21] was -2% and the inhibition [22] was 12%. It also gave an inhibition (Homo sapiens) of -9%.

`Cc1c(Nc2ccc(Br)cc2F)c(C(=O)NOCCO)cn(C)c1=O` showed an inhibition [1] of 6%, an inhibition [2] of 16% and an inhibition [3] of -9%. For the same molecule, the inhibition [4] was 23%, the Activity (Malme-3M) was 11 nM and the solubility [5] was 450 µg/mL (≈ 1090 µM). It also gave a clearance [6] of 8 mL/min/kg, a Vd [7] of 1.1 L/kg and an AUC (Rattus norvegicus [8]) of 2260 ng·h/mL. It also gave an AUC (Rattus norvegicus [9]) of 12000 ng·h/mL, a half-life [10] of 3 h and a bioavailability [11] of 53%. The inhibition in vivo at 10 mg/kg (HT-29) was over 80%, the inhibition [12] was 19% and the inhibition [13] was 11%. It also gave an inhibition [14] of -1%, an inhibition [15] of 13% and an inhibition [16] of 10%. The inhibition [17] was 2%, the inhibition [18] was 16% and the inhibition [19] was 15%. It also gave an inhibition [20] of -4%, an inhibition [21] of 18% and an inhibition [22] of 17%. It also gave an inhibition (Homo sapiens) of -7%.
